The values below come from ChEMBL document CHEMBL3870302, “Computer-aided identification, synthesis and evaluation of substituted thienopyrimidines as novel inhibitors of HCV replication” (Eur J Med Chem, 2016).

The term CC50 denotes the concentration at which the toxic effect on the cells reaches its halfway point. A word on the pEC50: it is the EC50 on a negative log10 scale, so that one unit is a factor of ten. As a reminder, the EC90 is the point of the concentration-response curve where the effect stands at 90%. Low readings indicate an effect from little substance, high ones a need for much substance. One may read the pIC50 as the negative decadic logarithm of the IC50, by convention in mol/L.

pEC50, pIC50: −log10 of the molar value.

Data set [1] is described as follows: Cytotoxicity against human HuH5.2 cells assessed as reduction in metabolic activity after 72 hrs by MTS assay. The note with it: HuH5.2 cells. It is filed as toxicity, cell-based, Huh-5-2. In short, it runs like this:
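Run in parallel with the replicon assay: Huh 5-2 replicon cells, 6 500 cells/well, compound series for 72 h at 37 °C, 5% CO2. Medium then replaced with 5% MTS in phenol red-free medium for 1.5 h. Absorbance at 498 nm expressed as % untreated cells; CC50 from dose-response curve as 50% reduction in metabolic activity, mean of ≥2 experiments.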
A general note: Formazan colour is commonly taken as a measure of viable cells.

The nature of data set [2]: Selectivity index, ratio of CC50 for human HuH5.2 cells to EC50 for hepatitis C virus genotype 1b infected in human HuH5.2 cells. Type of data set: toxicity, cell-based. As to conditions: HuH5.2 cells, read-out: Ratio CC50/EC50. In short, it runs like this:
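Ratio of CC50 (MTS metabolic read-out, 72 h) to EC50 (replicon luciferase read-out, 72 h), both measured in parallel on Huh 5-2 genotype 1b replicon cells.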

The test system of a further data set is Hepatitis C virus. Description: Antiviral activity against Hepatitis C virus genotype 1b infected in human HuH5.2 cells after 72 hrs by luciferase reporter gene assay. It is filed as functional, cell-based, Hepacivirus hominis. In short, it runs like this: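 Huh 5-2 cells with genotype 1b I389luc-ubi-neo/NS3-3'/5.1 subgenomic replicon, seeded 6 500 cells/well in DMEM/10% FCS without Geneticin, overnight 37 °C. Compound (DMSO stock diluted in medium) in 1:5 four-step or 1:2 eight-step series, 72 h. Cells PBS-washed, lysed 5 min, luciferase luminescence read, converted to % untreated control; EC50 from dose-response curve, mean of ≥2 independent experiments.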
In general terms: A reporter such as luciferase makes a cellular process visible.

A short description of data set [3]: Inhibition of Hepatitis C virus genotype 1b (con1) full length C-terminal His-tagged NS3 helicase expressed in Escherichia coli Rosette(DE3) assessed as inhibition of 5'-Cy5/3'-IAbRQ-labeled DNA unwinding activity by molecular beacon assay. Further details: species or system Hepatitis C virus (isolate Con1). In short, it runs like this:
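Molecular beacon unwinding assay: 25 mM MOPS pH 6.5, 1.25 mM MgCl2, 5% DMSO, 5 µg/ml BSA, 0.01% Tween20, 0.05 mM DTT, 5 nM fluorescent DNA substrate, 12.5 nM NS3h, 1 mM ATP.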

The mark [4] stands for this setting: Hepatitis C virus, genotype 1b, Huh-5-2, 72 h.

On to `NNc1ncnc2sc3c(c12)CCCC3`, for which the 50% cytotoxic concentration (CC50) at 72 h in data set [1] turned out to be 247 µM. Besides, the selectivity ratio in data set [2] was 10.7. In the data set on Hepatitis C virus (setting [4]), the pEC50 was 4.64 and the EC90 came to 47.4 µM.

For the molecule `Cc1c(Cl)sc2ncnc(NNC(=O)c3ccccn3)c12`, the CC50 at 72 h in data set [1] was more than 9.38 µM. Also, the pIC50 in data set [3] was less than 3.00. Also, in data set [2], the selectivity ratio was more than 106. Also, in the data set with Hepatitis C virus (setting [4]), the negative-log EC50 (pEC50) was 7.06 and it took 0.286 µM to reach the 90% level (EC90).

Take `C/C(=N\Nc1ncnc2sc3c(c12)CCCC3)c1cccc(O)c1`: the CC50 at 72 h in data set [1] was more than 443 µM. For the same molecule, the selectivity ratio in data set [2] was more than 1.1. In the data set on Hepatitis C virus (setting [4]), this molecule had a negative-log EC50 (pEC50) of 3.39 and an EC90 of more than 443 µM.

For the molecule `O=C(NNc1ncnc2sc3c(c12)CCCC3)c1cccnc1`, in data set [1], the half-maximal cytotoxic concentration (CC50) at 72 h was more than 307 µM. The selectivity ratio in data set [2] is more than 2.4. In the data set on Hepatitis C virus (setting [4]), the pEC50 was 3.89 and the concentration for an effect of 90% (EC90) is more than 307 µM.

Consider `C/C(=N\Nc1ncnc2sc3ccccc3c12)c1nc2ccccc2[nH]1`, for which the CC50 at 72 h in data set [1] amounted to 19.1 µM. In addition, the pIC50 in data set [3] was less than 3.00. In data set [2], the selectivity ratio was 17.4. In addition, in the data set on Hepatitis C virus (setting [4]), the pEC50 was 5.96 and the 90% effect concentration (EC90) is 3.25 µM.

For `O=C(NNc1ncnc2sccc12)c1ccccc1O`, the CC50 at 72 h in data set [1] was more than 349 µM. Besides, the selectivity ratio in data set [2] is more than 27. In the data set with Hepatitis C virus (setting [4]), this molecule showed a negative logarithm of the EC50 (pEC50) of 4.92 and a concentration for an effect of 90% (EC90) of more than 38.8 µM.

For `C/C(=N\Nc1ncnc2sc3c(c12)CCC3)c1cc(O)ccc1O`, the CC50 at 72 h in data set [1] was more than 367 µM. In data set [2], the selectivity ratio is more than 20.6. For the same molecule, in the data set on Hepatitis C virus (setting [4]), the negative-log EC50 (pEC50) was 4.75 and the concentration for an effect of 90% (EC90) was 17.6 µM.

Consider `O=C(NNc1ncnc2sc3c(c12)CCCC3)c1ccco1`, for which the half-maximal cytotoxic concentration (CC50) at 72 h in data set [1] was 230 µM. Besides, the selectivity ratio in data set [2] was determined as 1.2. In the data set with Hepatitis C virus (setting [4]), this molecule gave a negative logarithm of the EC50 (pEC50) of 3.70.

Take `C/C(=N\Nc1ncnc2sc3ccccc3c12)c1cnccn1`: the CC50 at 72 h in data set [1] was found to be 1.99 µM. The selectivity ratio in data set [2] came to 6.4. In the data set with Hepatitis C virus (setting [4]), this molecule gave a pEC50 of 6.38 and an EC90 of 0.858 µM.

For `C/C(=N\Nc1ncnc2sc3c(c12)CCCC3)c1ccccc1`, the half-maximal cytotoxic concentration (CC50) at 72 h in data set [1] came out at 53.4 µM. In data set [2], the selectivity ratio was found to be 1.6. Further, in the data set on Hepatitis C virus (setting [4]), the negative-log EC50 (pEC50) was 4.47 and the EC90 is more than 310 µM.

Consider `COc1ccc(OC)c(/C(C)=N/Nc2ncnc3sc4c(c23)CCCC4)c1`, for which the CC50 at 72 h in data set [1] amounted to 98.5 µM. Besides, the selectivity ratio in data set [2] was found to be 1.8. The same molecule gave a negative logarithm of the EC50 (pEC50) in the data set with Hepatitis C virus (setting [4]) of 4.27.

As to `O=C(NNc1ncnc2sc3c(c12)CCCC3)c1cccc(O)c1`, the CC50 at 72 h in data set [1] was more than 294 µM. Further, the selectivity ratio in data set [2] was more than 1.4. Besides, in the data set with Hepatitis C virus (setting [4]), the pEC50 is 3.68 and the EC90 was more than 220 µM.

Regarding `C/C(=N\Nc1ncnc2sc3c(c12)CCCC3)c1cccnc1`, the 50% cytotoxic concentration (CC50) at 72 h in data set [1] is more than 309 µM. For the same molecule, the selectivity ratio in data set [2] was more than 3.9. Besides, in the data set on Hepatitis C virus (setting [4]), the negative logarithm of the EC50 (pEC50) was 4.10 and the EC90 is more than 103 µM.

Turning to `C/C(=N\Nc1ncnc2sc3c(c12)CCCC3)c1ccccn1`, in data set [1], the CC50 at 72 h stood at 7.59 µM. The selectivity ratio in data set [2] came to 6.9. Also, in the data set on Hepatitis C virus (setting [4]), the negative-log EC50 (pEC50) was 5.96 and the 90% effect level (EC90) was put at 3.48 µM.

In the case of `COc1cccc(C2=Nn3c(CN4CCC(C)CC4)nnc3SC2)c1`, the CC50 at 72 h in data set [1] is more than 139 µM. The selectivity ratio in data set [2] is more than 1.1. In the data set with Hepatitis C virus (setting [4]), this molecule showed a pEC50 of 3.89 and an EC90 of more than 139 µM.

Take `C/C(=N\Nc1ncnc2sc3c(c12)CCCC3)c1cc(Cl)ccc1Cl`: in data set [1], the cytotoxic concentration (CC50) at 72 h was more than 256 µM. Moreover, the selectivity ratio in data set [2] is more than 27.2. In the data set on Hepatitis C virus (setting [4]), the negative-log EC50 (pEC50) is 5.03 and the 90% effect concentration (EC90) was determined as 55.1 µM.

As for `O=C(NNc1ncnc2sc3c(c12)CCCC3)c1ccc[nH]1`, in data set [1], the half-maximal cytotoxic concentration (CC50) at 72 h came to 160 µM. In addition, the selectivity ratio in data set [2] was 1.1. The negative-log EC50 (pEC50) in the data set on Hepatitis C virus (setting [4]) is 3.83.

In the case of `C/C(=N\Nc1ncnc2sc3c(c12)CCCC3)c1cc(O)ccc1O` (stereo in doubt; form 2), the CC50 at 72 h in data set [1] is more than 282 µM. Also, the selectivity ratio in data set [2] was more than 128. In the data set on Hepatitis C virus, this molecule gave a pEC50 of more than 5.66 and an EC90 of 135 µM.
